Myeloid diff MLP: myeloid differentiation induction; ER-HoxA9 myeloid progenitors, lysozyme-GFP differentiation, flow cytometry; calls only at 10 µM; hit rate 1% among 360,000; AID 624256;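 active means normalized GFP-positive differentiation at or above the plate's own cutoff, the solvent-only control mean plus 3 SD; inconclusive means no clear call, values can overlap the other calls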;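 further: cells exposed to compound for four days before flow analysis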
HNF4A DNA FP: change in binding of human HNF4 alpha to DNA; HNF4a-FITC DNA binding, fluorescence polarization, 1 h; activity change, % at 10 µM; hit rate 0.3% among 360,000; AID 1224865; in the data active means activity change above about 30%, passing the limit was not always enough
Exocytosis inh: blocks lytic granule exocytosis; hit rate 0.66% among 360,000; TALL-104 LAMP-1 surface exposure, flow cytometry; cells stimulated with thapsigargin and PMA; inhibition, % at 10 µM;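 active means inhibition above about 55%, limit read from the data; inconclusive means no clear call, values can overlap the other calls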
CSN inh: blocks human CSN-mediated cullin deneddylation; Purified CSN, SCF-Nedd8-OG deneddylation, fluorescence polarization; inhibition, % at 12.5 µM; hit rate 0.38% among 360,000; AID 651999; Q92905;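 active means pattern-corrected inhibition above about 35%, with an unprinted fluorescence ratio check between 0.5 and 1.5, limit read from the data, passing the limit was not always enough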;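 further: 0% = enzyme with substrate and 100% = substrate without enzyme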
Target sequence (Q92905 whole entry, looked up, one chain of several): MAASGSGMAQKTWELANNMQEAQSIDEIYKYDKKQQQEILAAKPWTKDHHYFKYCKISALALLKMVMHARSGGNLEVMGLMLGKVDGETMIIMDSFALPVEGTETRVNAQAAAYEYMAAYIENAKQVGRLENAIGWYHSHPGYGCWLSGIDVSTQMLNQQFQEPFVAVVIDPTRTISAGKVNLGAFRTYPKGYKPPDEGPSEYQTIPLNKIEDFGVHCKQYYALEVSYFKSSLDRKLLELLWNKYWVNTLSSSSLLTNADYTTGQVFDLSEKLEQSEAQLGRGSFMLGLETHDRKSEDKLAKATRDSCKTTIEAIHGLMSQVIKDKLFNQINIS
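Test system: Human Csn5 produced in HEK293T cells | Compound: 12.5 µM single point | Times: 90 min, room temperature | Signal: Fluorescence polarization readout | Read-out basis: % inhibition of substrate cleavage by Csn5 | Controls: no-enzyme wells high, enzyme-with-substrate wells low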
Granule exo CP1: lytic granule exocytosis inhibition; hit rate 11% among 1,500; shares compounds with Exocytosis inh; inhibition, % at 10 µM; TALL-104 cells, LAMP-1 externalization, flow cytometry; stimulated with PMA plus thapsigargin; AID 651954; in the data active means inhibition above about 60%;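 further: 0% = stimulated vehicle wells and 100% = unstimulated wells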
Numbers without * were called inactive; i = inactive; ? = inconclusive; / = not tested or not shown. This is a sample that favours compounds with a hit; in the whole collection about 2.2% have one here.

SMILES	Myeloid diff MLP	HNF4A DNA FP	Exocytosis inh	CSN inh	Granule exo CP1
CC(=O)N(CCC(Cc1ccccc1)c1ccc2c(c1)OCO2)Cc1ccc(Cl)cc1 (centres undefined)	i	0	90*	-1	19
O=C(NNCc1ccccc1)c1ccccn1	i	4	-8	-2	/
CCN(CC)CC(O)Cn1c(C)c(-c2ccccc2)c2cc([N+](=O)[O-])ccc21 (centres undefined)	i	-2	58*	3	10
O=Cc1cn(CC(O)Cn2cc(C=O)c3ccccc32)c2ccccc12	i	1	-7	0	/
COc1cccc(C(=O)N/N=C/c2ccc(OC3CSC3)cc2)c1	i	-2	-10	4	/
C=CCN(C(=O)CCc1ccccc1OC)c1nc(-c2ccc(S(C)(=O)=O)cc2)cs1	i	3	83*	1	-12
CCC(=O)c1ccccc1OCCCN1CCC(Cc2ccccc2)CC1	i	-3	65*	1	-8
O=C(Nc1ccc2nc(-c3ccccc3)[nH]c2c1)c1ccco1	i	0	0	0	/
O=C(Nc1nc(-c2ccco2)cs1)c1ccccc1	i	12	71*	8	-12
COc1cccc(C(=O)NCC(=O)N2CCC3(CC2)NCCc2[nH]cnc23)c1OC	i	-2	-1	-3	/
O=C(NC(=S)Nc1ccc(CN2CCOCC2)cc1)c1ccc(-c2cccc(Cl)c2)o1	i	5	58*	1	25
Cc1ccc(Cl)cc1N1CCN(S(=O)(=O)c2cccc(S(=O)(=O)N3CCCC3)c2)CC1	i	0	77*	3	-7
CC(=O)CCc1oc2c([N+](=O)[O-])cccc2c1-c1ccc(C)o1	i	1	72*	2	-5
CCCCc1c(-c2ccccc2)ncn1CCc1ccccc1OC	i	4	17	0	/
Cn1cc(Br)c(C(=O)N/N=C/c2cc3ccccc3nc2Cl)n1	i	3	-3	-3	/
Cc1cc(C)c2nc(C)cc(N/N=C/c3ccc(O)cc3)c2c1	?	2	87*	4	101*
Nc1ccn([C@@H]2O[C@H](CO)[C@@H](O)[C@@H]2O)c(=O)n1	?	7	-3	-1	/
O=C(CSc1nc2c(sc3ccccc32)c(=O)n1CCCN1CCCC1)NCc1ccccc1	i	0	67*	5	8
COc1ccc(Cl)cc1NC(=O)CN(C)C(=O)CCNC(=O)c1ccccc1OC	i	2	-1	-2	/
COc1ccc(CNCCc2ccc(Cl)cc2)cc1OCc1ccccc1	i	1	31	-3	/
COc1ccccc1CNc1nc(NCc2ccc3occc3c2)c2sccc2n1	i	2	93*	-5	90*
COc1cc2oc3cc(C#Cc4ccc(N)cc4)ccc3c(=O)c2cc1OC	i	14	-1	7	/
CC1(c2nnc(Cc3ccccc3)o2)CC(c2cccnc2)=NO1 (centres undefined)	i	9	68*	1	-14
COc1ccc(NC(=O)C2CCN(C(=O)C3CC(=O)N(c4ccc(C)cc4)C3)CC2)c(OC)c1 (centres undefined)	i	0	69*	1	-14
CCCNC(=O)c1cc(C2CCCN(S(=O)(=O)c3cccc4cccnc34)C2)on1 (centres undefined)	i	2	0	6	/
SMILES	Myeloid diff MLP	HNF4A DNA FP	Exocytosis inh	CSN inh	Granule exo CP1
OC1(c2cccc(C(F)(F)F)c2)CCN(c2ncnc3c2[nH]c2ccc(F)cc23)CC1	i	1	96*	0	68*
CCOc1ccc(CNC(=O)C2CCCN(S(=O)(=O)N3CC(C)CC(C)C3)C2)cc1OC (centres undefined)	i	2	-9	-2	/
COc1ccc(S(=O)(=O)N2CCCCC2)cc1NS(=O)(=O)c1ccc(CNC(C)=O)cc1	i	-3	4	2	/
COc1ccc(CN(CCNC(=O)CCCCC(=O)NCCN(Cc2ccc(OC)cc2)C(C)C)C(C)C)cc1	i	-1	-6	-7	/
CCOC(=O)C(C(=O)Cc1ccccc1)c1ccccc1 (centres undefined)	i	-1	2	1	/
COc1cc(CN2CCCC(N3CCN(c4ccc(F)cc4)CC3)C2)ccc1F (centres undefined)	i	0	61*	2	-14
CCN(c1ccccc1)S(=O)(=O)c1ccc(C(=O)N(CCCN(C)C)c2nc3cc4c(cc3s2)OCO4)cc1	i	4	70*	-5	3
CC(C)(C(=O)N1CCC1(C)C(=O)NS(=O)(=O)c1ccccc1Cl)c1ccccc1 (centres undefined)	i	-4	3	1	/

Screening data from PubChem.
